The text below walks through data of ChEMBL document CHEMBL1148329, “Synthesis and structure-activity studies on N-[5-(1H-imidazol-4-yl)-5,6,7,8-tetrahydro-1-naphthalenyl]methanesulfonamide, an imidazole-containing alpha(1A)-adrenoceptor agonist” (J Med Chem, 2004).

For test [1], the target named is T1, Alpha-1A adrenergic receptor (Oryctolagus cuniculus) (UniProt O02824).
T1 sequence (whole entry): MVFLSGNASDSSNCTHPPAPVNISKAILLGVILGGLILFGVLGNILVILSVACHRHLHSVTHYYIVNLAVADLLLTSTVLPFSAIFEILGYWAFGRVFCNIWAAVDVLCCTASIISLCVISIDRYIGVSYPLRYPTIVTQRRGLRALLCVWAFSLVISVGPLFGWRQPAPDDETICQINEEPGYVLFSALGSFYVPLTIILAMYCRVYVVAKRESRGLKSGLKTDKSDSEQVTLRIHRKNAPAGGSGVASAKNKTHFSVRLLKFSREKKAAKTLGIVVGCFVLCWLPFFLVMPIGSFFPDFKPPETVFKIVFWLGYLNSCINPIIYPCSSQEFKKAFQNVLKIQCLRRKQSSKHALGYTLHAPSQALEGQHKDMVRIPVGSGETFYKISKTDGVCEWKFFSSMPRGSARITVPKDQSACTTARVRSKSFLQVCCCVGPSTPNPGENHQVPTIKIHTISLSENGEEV
As to the kind of experiment: Efficacy relative to phenylephrine (PE) to constrict tissue containing the alpha-1A adrenergic receptor in rabbit urethra. It is filed as functional, tissue-based. The gist of the method:
(§1)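 α1-agonist dose–response curves in isolated tissue: rabbit urethra (α1A), rat spleen (α1B), rat aorta (α1D). Agonist potency and efficacy read from the concentration–response curves.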

Test [2] addresses Alpha adrenergic receptor 1A and 1B (Rattus norvegicus) (UniProt P15823+P43140). As to the kind of experiment: Selectivity is ratio of pKi (binding affinity) of alpha-1B receptor to that of alpha-1A receptor. It is filed as protein assay.
Test [3] has as its target T2, Alpha-2B adrenergic receptor (Rattus norvegicus, UniProt P19328).
T2 sequence (P19328 whole entry): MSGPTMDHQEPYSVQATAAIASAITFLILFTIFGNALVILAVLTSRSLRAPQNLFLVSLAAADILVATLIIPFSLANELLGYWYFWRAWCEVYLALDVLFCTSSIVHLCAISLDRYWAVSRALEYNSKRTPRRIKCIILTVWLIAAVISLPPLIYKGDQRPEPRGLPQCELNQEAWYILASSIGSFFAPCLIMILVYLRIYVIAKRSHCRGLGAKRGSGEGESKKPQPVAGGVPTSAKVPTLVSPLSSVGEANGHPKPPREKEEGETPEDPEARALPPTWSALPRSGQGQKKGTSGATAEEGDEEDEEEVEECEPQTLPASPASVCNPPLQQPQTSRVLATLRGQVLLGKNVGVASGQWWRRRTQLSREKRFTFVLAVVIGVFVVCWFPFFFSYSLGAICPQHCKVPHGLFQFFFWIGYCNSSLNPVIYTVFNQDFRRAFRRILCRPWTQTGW
As to the kind of experiment: In vitro binding affinity towards alpha-2B adrenergic receptor of rat neonatal lung in radioligand binding assay.

For test [4], the target named is T3, Alpha-1B adrenergic receptor (Rattus norvegicus) (UniProt P15823).
T3 sequence (whole entry): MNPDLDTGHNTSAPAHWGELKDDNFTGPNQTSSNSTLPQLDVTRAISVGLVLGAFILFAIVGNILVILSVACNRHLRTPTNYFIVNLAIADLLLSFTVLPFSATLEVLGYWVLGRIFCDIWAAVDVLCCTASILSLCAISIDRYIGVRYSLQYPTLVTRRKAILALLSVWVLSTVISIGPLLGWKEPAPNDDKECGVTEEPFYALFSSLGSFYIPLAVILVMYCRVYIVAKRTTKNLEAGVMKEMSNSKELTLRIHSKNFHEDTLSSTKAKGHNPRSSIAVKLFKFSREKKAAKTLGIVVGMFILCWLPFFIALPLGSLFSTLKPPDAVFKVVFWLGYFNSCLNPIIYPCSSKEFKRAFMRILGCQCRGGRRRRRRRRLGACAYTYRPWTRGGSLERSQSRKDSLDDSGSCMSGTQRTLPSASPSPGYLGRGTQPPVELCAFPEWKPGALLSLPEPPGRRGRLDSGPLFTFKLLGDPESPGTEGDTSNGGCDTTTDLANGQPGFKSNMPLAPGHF
As to the kind of experiment: Efficacy relative to phenylephrine (PE) constriction of rat spleen containing alpha-1B adrenergic receptor. It is filed as functional, tissue-based. The gist of the method:
as §1

Test [5] concerns the target T4, Alpha-1B adrenergic receptor (Mesocricetus auratus, UniProt P18841).
T4 sequence (P18841 whole entry): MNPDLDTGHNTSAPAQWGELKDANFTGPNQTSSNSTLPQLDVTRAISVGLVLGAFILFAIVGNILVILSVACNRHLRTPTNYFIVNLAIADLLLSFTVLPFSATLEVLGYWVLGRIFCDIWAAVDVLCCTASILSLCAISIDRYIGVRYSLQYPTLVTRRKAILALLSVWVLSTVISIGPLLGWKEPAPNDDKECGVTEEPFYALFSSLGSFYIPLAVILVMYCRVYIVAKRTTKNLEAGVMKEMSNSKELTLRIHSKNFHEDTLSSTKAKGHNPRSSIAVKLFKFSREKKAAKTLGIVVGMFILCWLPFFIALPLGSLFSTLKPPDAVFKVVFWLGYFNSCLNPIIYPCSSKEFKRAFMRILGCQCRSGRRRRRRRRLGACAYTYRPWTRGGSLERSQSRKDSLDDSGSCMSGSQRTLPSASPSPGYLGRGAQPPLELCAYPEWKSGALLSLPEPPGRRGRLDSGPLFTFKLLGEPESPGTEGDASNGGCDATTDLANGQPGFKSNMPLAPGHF
Nature of the test: In vitro binding affinity towards alpha-1B adrenergic receptor of hamster clone in radioligand binding assay. It is filed as single protein. The method, boiled down:
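Radioligand binding at α1 subtypes: α1A from rat submaxillary gland, α1B hamster clone, α1D rat clone. Run essentially per an earlier method.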

For test [6], the target named is T5, Alpha-2A adrenergic receptor (Rattus norvegicus) (UniProt P22909).
T5 sequence (whole entry): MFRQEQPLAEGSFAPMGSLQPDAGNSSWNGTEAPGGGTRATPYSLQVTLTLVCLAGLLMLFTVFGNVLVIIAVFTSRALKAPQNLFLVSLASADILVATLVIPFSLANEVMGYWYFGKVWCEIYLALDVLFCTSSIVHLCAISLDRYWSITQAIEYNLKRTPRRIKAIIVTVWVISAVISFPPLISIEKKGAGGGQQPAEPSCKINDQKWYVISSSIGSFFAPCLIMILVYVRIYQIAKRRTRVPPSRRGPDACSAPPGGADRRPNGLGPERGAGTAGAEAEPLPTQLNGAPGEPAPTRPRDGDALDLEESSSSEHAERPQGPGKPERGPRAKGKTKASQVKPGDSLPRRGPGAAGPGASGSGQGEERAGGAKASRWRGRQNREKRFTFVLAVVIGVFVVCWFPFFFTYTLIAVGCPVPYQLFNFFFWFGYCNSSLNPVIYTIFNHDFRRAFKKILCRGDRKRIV
As to the kind of experiment: Functional agonism to constrict tissue containing alpha-2A adrenergic receptor in rat prostatic vas deferens. It is filed as tissue-based.

The nature of test [7]: Relative affinities for alpha-2a and alpha-1A receptors.

Alpha adrenergic receptor 1A and 1B (Rattus norvegicus), sequence (P43140 whole entry, looked up, one chain of several): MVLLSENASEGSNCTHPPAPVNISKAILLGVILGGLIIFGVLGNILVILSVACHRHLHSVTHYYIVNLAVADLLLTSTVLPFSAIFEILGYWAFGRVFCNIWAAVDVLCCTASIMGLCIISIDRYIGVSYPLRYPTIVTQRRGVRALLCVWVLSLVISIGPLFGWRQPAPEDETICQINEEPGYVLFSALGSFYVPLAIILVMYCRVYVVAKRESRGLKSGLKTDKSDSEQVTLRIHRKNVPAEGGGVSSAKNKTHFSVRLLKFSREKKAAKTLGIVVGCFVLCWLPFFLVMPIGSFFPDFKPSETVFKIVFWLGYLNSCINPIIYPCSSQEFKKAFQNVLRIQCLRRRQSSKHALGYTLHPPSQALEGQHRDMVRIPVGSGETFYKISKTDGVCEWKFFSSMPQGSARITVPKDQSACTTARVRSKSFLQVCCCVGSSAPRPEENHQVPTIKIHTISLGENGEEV

For the compound `O=C(Nc1cccc2c1CCCC2c1c[nH]cn1)C(F)(F)F` (stereo unspecified), the Efficacy in test [1] amounted to 118%; in test [4], 19%. Besides, the Selectivity in test [2] came out at 60; in test [7], 2. For the same compound, the Ki in test [3] is 661 nM; in test [5], more than 10 µM. Besides, the pD2 in test [6] amounted to 7.14.
Take `COc1ccc(OC)c(C(O)CN)c1` (stereo unspecified) [DESGLYMIDODRINE]: the Efficacy turned out to be 133% in test [1] and 68% in test [4]. The Selectivity in test [2] is 3; in test [7], 0.7. Moreover, the affinity in test [3] corresponds to a Ki of 1860 nM. Moreover, the pD2 in test [6] was determined as 8.23.
For the compound `CC(N)C(O)c1ccccc1` (stereo unspecified) [PHENYLPROPANOLAMINE], the Efficacy was found to be 68% in test [1] and 34% in test [4]. Further, the Selectivity in test [2] came out at 1; in test [7], 0.03. Moreover, the Ki in test [3] was 263 nM; in test [5], 9.55 µM.
`O=S(=O)(CC(F)(F)F)Nc1cccc2c1CCCC2c1c[nH]cn1` (single isomer, unassigned; (+)) displayed an Efficacy in test [1] of 52%. Also, the Selectivity in test [2] was more than 80; in test [7] it was 8. The values for the inhibitory constant (Ki) in test [3] and in test [5] were more than 10000 nM and more than 10 µM, respectively. The same compound registered a pD2 in test [6] of 6.59.
`CN(c1cccc2c1CCCC2c1c[nH]cn1)S(C)(=O)=O` (stereo unspecified) had an Efficacy in test [1] of 79%. Further, the Selectivity in test [2] was more than 50; in test [7] it was 0.4. Further, the Ki in test [3] was 912 nM; in test [5], more than 10 µM. The pD2 in test [6] came out at 7.08.

The Ki is the equilibrium dissociation constant of an inhibitor or competing ligand from its target. A low value points to higher affinity.
